In ChEMBL document CHEMBL4609990, “Design and synthesis of cyanamides as potent and selective N-acylethanolamine acid amidase inhibitors” (Bioorg Med Chem, 2020):
pIC50: −log10 of the molar value. One block for each compound: values may come before it.

Experiments:
[1] = molecular target: T1, N-acylethanolamine-hydrolyzing acid amidase (Homo sapiens) (UniProt Q02083); test: Irreversible inhibition of activated human NAAA assessed as ratio of Kinact/Ki using fluorogenic PAMCA and N-4-methylcoumarin as substrate
T1 sequence (whole entry): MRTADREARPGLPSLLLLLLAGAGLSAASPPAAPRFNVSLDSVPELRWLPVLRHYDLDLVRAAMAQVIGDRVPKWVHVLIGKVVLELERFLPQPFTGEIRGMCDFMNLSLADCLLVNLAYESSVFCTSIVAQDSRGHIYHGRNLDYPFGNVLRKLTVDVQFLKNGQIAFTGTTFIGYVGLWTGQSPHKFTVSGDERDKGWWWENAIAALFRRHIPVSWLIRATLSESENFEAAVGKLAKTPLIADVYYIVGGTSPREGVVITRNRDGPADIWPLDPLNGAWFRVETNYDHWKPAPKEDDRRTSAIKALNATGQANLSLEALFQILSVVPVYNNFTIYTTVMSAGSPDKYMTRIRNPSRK

[2] = Half life in human liver microsomes at 1 uM in presence of NADPH by LC-MS/MS
[3] = molecular target: T2, N-acylethanolamine-hydrolyzing acid amidase (Homo sapiens, UniProt Q02083); test: Inhibition of activated human NAAA using fluorogenic PAMCA and N-4-methylcoumarin as substrate incubated for 90 mins by fluorescence based assay
T2 sequence (Q02083 whole entry): T1 sequence (whole entry)
In short: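 Purified activated hNAAA (final 0.25 µg/mL) in 100 mM citrate-phosphate pH 4.5, 3 mM DTT, 0.1% Triton X-100, 0.05% BSA, 150 mM NaCl; compound in DMSO preincubated 90 min at room temperature. PAMCA added (final 5 µM), reaction at 37 °C for 90 min, fluorescence ex 360/em 460 nm read every 10 min. RFU converted to AMC via AMC standard curve. IC50 from eight concentrations, triplicate.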

[4] = Half life in rat liver microsomes at 1 uM in presence of NADPH by LC-MS/MS
[5] = molecular target: T3, Fatty-acid amide hydrolase 1 (Homo sapiens) (UniProt O00519); test: Inhibition of recombinant human FAAH expressed in Escherichia coli at 1 uM using fluorogenic AAMCA as substrate by fluorimetric assay relative to control
T3 sequence (whole entry): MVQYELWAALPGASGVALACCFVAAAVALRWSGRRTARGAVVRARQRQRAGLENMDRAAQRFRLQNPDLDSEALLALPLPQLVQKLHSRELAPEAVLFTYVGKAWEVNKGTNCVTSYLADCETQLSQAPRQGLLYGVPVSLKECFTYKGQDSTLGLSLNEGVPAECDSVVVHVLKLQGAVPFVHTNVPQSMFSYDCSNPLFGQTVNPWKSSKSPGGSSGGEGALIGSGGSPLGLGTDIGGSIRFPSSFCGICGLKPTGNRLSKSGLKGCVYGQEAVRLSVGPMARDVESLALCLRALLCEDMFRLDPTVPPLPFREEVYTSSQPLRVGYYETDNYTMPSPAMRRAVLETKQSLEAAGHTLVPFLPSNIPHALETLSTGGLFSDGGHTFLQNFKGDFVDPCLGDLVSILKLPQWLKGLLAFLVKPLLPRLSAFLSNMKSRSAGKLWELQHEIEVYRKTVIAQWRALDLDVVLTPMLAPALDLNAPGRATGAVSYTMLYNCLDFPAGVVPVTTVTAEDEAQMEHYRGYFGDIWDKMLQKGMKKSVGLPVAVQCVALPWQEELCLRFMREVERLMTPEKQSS
In short: (§1)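 Human recombinant FAAH expressed in E. coli and purified; fluorometric assay with arachidonoyl 7-amino-4-methylcoumarin amide (AAMCA) as substrate; IC50 by curve fitting, or percent inhibition at 1 µM.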

[6] = molecular target: T4, Monoglyceride lipase (Homo sapiens) (UniProt Q99685); test: Inhibition of recombinant human hexaHis-tagged MGL expressed in Escherichia coli BL21 (DE3) at 1 uM using fluorogenic AHMMCE as substrate preincubated for 1 hr followed by substrate addition by fluorimetric assay relative to control
T4 sequence (whole entry): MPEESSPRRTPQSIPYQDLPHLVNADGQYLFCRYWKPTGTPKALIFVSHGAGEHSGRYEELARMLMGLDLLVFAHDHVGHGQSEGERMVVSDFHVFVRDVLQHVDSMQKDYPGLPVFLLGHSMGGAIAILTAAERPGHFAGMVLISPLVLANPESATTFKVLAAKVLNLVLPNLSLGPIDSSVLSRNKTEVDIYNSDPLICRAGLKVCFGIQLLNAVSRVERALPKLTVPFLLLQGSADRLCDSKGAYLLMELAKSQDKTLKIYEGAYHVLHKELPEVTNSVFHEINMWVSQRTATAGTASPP
In short: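 Human recombinant MGL expressed in E. coli and purified; fluorometric assay using arachidonoyl 7-hydroxy-6-methoxy-4-methylcoumarin ester (AHMMCE) as substrate; IC50 by curve fitting, or percent inhibition at 1 µM.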

Cathepsin K = molecular target: T5, Cathepsin K (Homo sapiens, UniProt P43235); test: Inhibition of recombinant human Cathepsin K using Z-Phe-Arg-AMC as substrate preincubated with enzyme for 120 mins followed by substrate addition by fluorimetry analysis
T5 sequence (P43235 whole entry): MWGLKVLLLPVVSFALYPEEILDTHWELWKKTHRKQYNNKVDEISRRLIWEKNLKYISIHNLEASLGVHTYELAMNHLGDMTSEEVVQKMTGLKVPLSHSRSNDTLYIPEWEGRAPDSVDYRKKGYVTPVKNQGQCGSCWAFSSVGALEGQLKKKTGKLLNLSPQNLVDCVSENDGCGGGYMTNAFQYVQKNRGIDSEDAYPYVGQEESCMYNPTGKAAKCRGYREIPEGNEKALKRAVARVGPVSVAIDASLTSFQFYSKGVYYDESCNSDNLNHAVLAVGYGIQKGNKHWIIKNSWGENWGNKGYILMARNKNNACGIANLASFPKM

[7] = molecular target: T6, Fatty-acid amide hydrolase 1 (Homo sapiens, UniProt O00519); test: Inhibition of recombinant human FAAH expressed in Escherichia coli using fluorogenic AAMCA as substrate by fluorimetric assay; in short: as §1
T6 sequence (O00519 whole entry): T3 sequence (whole entry)

Homo sapiens [8] = species on record: Homo sapiens; test: Selectivity index, ratio of IC50 for human hexaHis-tagged MGL expressed in Escherichia coli BL21 (DE3) using fluorogenic AHMMCE as substrate preincubated for 1 hr followed by substrate addition by fluorimetric assay to IC50 human NAAA using fluorogenic PAMCA and N-4-methylcoumarin as substrate incubated for 90 mins by fluorescence based assay
[9] = Half life in human plasma by HPLC analysis
Homo sapiens [10] = species on record: Homo sapiens; test: Selectivity index, ratio of IC50 for human Cathepsin K using […] as substrate preincubated with enzyme for 90 mins followed by substrate addition by fluorimetry analysis to IC50 human NAAA using fluorogenic PAMCA and N-4-methylcoumarin as substrate incubated for 90 mins by fluorescence based assay
Homo sapiens [11] = species on record: Homo sapiens; test: Selectivity index, ratio of IC50 for full length human ABHD6 using AHMMCE as substrate preincubated for 1 hr followed by substrate addition by fluorimetric assay to IC50 human NAAA using fluorogenic PAMCA and N-4-methylcoumarin as substrate incubated for 90 mins by fluorescence based assay

- Ratio [1]: 2.74 ×10⁶ /M/s
- half-life at 1 µM ([2]; liver microsomes): 6.8 min
- pIC50 [3]: 8.80
- half-life at 1 µM ([4]; liver microsomes): 8.9 min
SMILES: N#CN1CC(OCc2ccc(-c3ccc(C(F)(F)F)cc3)cc2)C1

- inhibition [5]: 99%
- pIC50 [3]: 8.21
- inhibition [6]: 13.5%
SMILES: N#CN1CC(OCc2ccc(-c3ccc4c(c3)OCCO4)cc2)(c2ccccc2)C1

- pIC50 [3]: 8.85
SMILES: N#CN1CC(OCc2ccc(-c3cccc(OCc4ccccc4)c3)cc2)C1

- inhibition [5]: 99%
- pIC50 [3]: 8.04
- inhibition [6]: 59%
SMILES: N#CN1CC(OCc2ccc(-c3ccc4c(c3)OCO4)cc2)(c2ccccc2)C1

- pIC50 (Cathepsin K): 7.30
SMILES: N#CN1CC(CNS(=O)(=O)c2ccccc2)C1

- pIC50 [3]: 7.40
SMILES: COc1ccncc1-c1ccc(COC2CN(C#N)C2)cc1

- Ratio [1]: 8.4 ×10⁶ /M/s
- pIC50 [3]: 9.06
SMILES: COc1cccc(-c2ccc(COC3CN(C#N)C3)cc2)c1OC

- pIC50 [7]: 7.99
- Ratio IC50 (Homo sapiens [8]): > 100
- pIC50 [3]: 8.55
- half-life [9]: 180 min
- Ratio IC50 (Homo sapiens [10]): > 100
- inhibition [6]: 14%
- Ratio IC50 (Homo sapiens [11]): > 100
SMILES: COc1cccc(-c2ccc(S(=O)(=O)N3CCC34CN(C#N)C4)cc2)c1

- pIC50 [3]: 6.50
SMILES: N#CN1CC[C@H](OCc2ccc(-c3ccccc3)cc2)C1

- pIC50 [3]: 8.24
SMILES: COc1ncccc1-c1ccc(COC2CN(C#N)C2)cc1

- pIC50 [7]: 9.00
- pIC50 [3]: 9.46
- half-life [9]: 127 min
SMILES: COc1ccc(-c2ccc(COC3(C4CC4)CN(C#N)C3)c(F)c2)cc1F

- pIC50 [3]: 7.94
SMILES: COc1cccc(-c2ccc(C(OC3CN(C#N)C3)c3ccccc3)cc2)c1 (stereo not given)

- pIC50 [3]: 8.07
SMILES: N#CN1CC(OCc2ccc(Oc3ccccc3)cc2-c2ccccc2)C1

- half-life at 1 µM ([2]; microsomes): 14.7 min
- pIC50 [3]: 8.80
- half-life at 1 µM ([4]; microsomes): 4.4 min
SMILES: COc1ccc(-c2ccc3c(c2)CN(C2CN(C#N)C2)C3)cc1F

- Ratio [1]: 3.03 ×10⁶ /M/s
- pIC50 [3]: 8.55
SMILES: N#CN1CC(OCc2ccc(-c3ccccc3)cc2)C1

- pIC50 [3]: 8.55
SMILES: COc1cccc(-c2ccc(COC3CN(C#N)C3)c(OC)c2)c1

- pIC50 [3]: 8.24
SMILES: COc1ccc(-c2cc(Oc3ccccc3)ccc2COC2CN(C#N)C2)cc1

- pIC50 [3]: 7.13
SMILES: Cn1nccc1-c1ccc(C(OC2CN(C#N)C2)c2ccccc2)cc1 (stereo not given)

- pIC50 [3]: 7.17
SMILES: COc1cccc(OC)c1-c1ccc(COC2CN(C#N)C2)cc1

- Ratio [1]: 1.33 ×10⁶ /M/s
- pIC50 [3]: 8.96
SMILES: N#CN1CC(OCc2ccc(Oc3ccccc3)cc2)C1

- half-life at 1 µM ([2]; microsomes): 15.3 min
- pIC50 [7]: 7.21
- pIC50 [3]: 8.04
- half-life at 1 µM ([4]; microsomes): 14.5 min
- inhibition [6]: 19.5%
SMILES: COc1cccc(-c2ccc(COC3(c4ccccc4)CN(C#N)C3)cc2)c1
